In ChEMBL document CHEMBL4354819, “Discovery of Novel Small Molecule Dual Inhibitors Targeting Toll-Like Receptors 7 and 8” (J Med Chem, 2019):
Calls of active or inactive are those of the source. The rule behind the calls is not given here.

How the values were obtained:
[1] = biological target: T1, Toll-like receptor 9 (Homo sapiens) (UniProt Q9NR96); assay: Inhibition of human TLR9 expressed in HEK293 cells assessed as reduction in ODN-2006-induced NFkappaB production at 1.5 uM incubated for 16 hrs by quanti-blue SEAP assay; type: cell-based
T1 sequence (whole entry): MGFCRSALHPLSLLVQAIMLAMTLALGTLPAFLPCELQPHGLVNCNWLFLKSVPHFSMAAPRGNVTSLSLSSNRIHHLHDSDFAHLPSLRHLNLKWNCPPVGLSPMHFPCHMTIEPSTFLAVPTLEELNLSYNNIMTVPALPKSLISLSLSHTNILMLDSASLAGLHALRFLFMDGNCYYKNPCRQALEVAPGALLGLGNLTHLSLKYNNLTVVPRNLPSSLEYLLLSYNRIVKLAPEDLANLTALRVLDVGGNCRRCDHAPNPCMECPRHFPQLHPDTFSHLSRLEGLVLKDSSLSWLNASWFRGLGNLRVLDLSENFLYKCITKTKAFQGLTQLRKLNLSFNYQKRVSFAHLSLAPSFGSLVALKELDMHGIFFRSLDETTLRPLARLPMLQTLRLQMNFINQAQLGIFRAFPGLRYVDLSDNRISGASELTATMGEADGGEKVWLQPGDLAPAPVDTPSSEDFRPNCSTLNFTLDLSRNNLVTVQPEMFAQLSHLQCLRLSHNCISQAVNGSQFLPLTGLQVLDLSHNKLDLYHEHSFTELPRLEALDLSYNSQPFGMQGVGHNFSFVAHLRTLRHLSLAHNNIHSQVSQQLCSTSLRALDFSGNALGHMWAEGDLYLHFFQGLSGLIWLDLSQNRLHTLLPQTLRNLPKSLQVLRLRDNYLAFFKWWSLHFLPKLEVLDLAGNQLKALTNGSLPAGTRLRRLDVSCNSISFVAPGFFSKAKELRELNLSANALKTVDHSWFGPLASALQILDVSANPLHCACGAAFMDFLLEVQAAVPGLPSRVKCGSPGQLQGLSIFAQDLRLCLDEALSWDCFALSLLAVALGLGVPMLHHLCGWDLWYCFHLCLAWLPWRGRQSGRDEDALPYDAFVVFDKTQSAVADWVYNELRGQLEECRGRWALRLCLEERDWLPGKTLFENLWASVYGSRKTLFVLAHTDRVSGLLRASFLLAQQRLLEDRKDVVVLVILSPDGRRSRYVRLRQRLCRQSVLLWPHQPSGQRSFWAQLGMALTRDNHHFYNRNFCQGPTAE
Procedure, shortened: (§1)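 Selectivity panel in stably transfected HEK 293-Blue cells, each overexpressing one human TLR with an inducible SEAP reporter. Agonists: Pam3CSK4 (TLR1/2), Pam2CSK4 (TLR2/6), poly(I:C) (TLR3), LPS (TLR4), R848 (TLR7/8), ODN 2006 (TLR9). Cells were exposed to compound for 16 h. Activity = (raw − untreated)/(ligand + solvent − untreated), with ligand + solvent set as 100%.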

[2] = tested on: HEK293; assay: Cytotoxicity against human HEK293 cells transfected with human TLR8 assessed as reduction in cell viability up to 5 uM incubated for 16 hrs by WST-1 assay; type: cell-based; conditions: hek293, 16 h
[3] = biological target: Toll-like receptor 4 (Homo sapiens) (UniProt O00206); assay: Inhibition of human TLR4 expressed in HEK293 cells assessed as reduction in LPS-induced NFkappaB production at 1.5 to 5 uM incubated for 16 hrs by quanti-blue SEAP assay; type: cell-based; procedure, shortened: as §1
[4] = biological target: Toll-like receptor 3 (Homo sapiens) (UniProt O15455); assay: Inhibition of human TLR3 expressed in HEK293 cells assessed as reduction in poly(I:C)-induced NFkappaB production at 1.5 to 5 uM incubated for 16 hrs by quanti-blue SEAP assay; type: cell-based; procedure, shortened: as §1
[5] = biological target: T2, Toll-like receptor 7 (Homo sapiens) (UniProt Q9NYK1); assay: Inhibition of human TLR7 expressed in HEK293 cells assessed as reduction in resiquimod-induced NFkappaB production at 5 to 20 uM incubated for 16 hrs by quanti-blue SEAP assay; type: cell-based; procedure, shortened: as §1
T2 sequence (whole entry): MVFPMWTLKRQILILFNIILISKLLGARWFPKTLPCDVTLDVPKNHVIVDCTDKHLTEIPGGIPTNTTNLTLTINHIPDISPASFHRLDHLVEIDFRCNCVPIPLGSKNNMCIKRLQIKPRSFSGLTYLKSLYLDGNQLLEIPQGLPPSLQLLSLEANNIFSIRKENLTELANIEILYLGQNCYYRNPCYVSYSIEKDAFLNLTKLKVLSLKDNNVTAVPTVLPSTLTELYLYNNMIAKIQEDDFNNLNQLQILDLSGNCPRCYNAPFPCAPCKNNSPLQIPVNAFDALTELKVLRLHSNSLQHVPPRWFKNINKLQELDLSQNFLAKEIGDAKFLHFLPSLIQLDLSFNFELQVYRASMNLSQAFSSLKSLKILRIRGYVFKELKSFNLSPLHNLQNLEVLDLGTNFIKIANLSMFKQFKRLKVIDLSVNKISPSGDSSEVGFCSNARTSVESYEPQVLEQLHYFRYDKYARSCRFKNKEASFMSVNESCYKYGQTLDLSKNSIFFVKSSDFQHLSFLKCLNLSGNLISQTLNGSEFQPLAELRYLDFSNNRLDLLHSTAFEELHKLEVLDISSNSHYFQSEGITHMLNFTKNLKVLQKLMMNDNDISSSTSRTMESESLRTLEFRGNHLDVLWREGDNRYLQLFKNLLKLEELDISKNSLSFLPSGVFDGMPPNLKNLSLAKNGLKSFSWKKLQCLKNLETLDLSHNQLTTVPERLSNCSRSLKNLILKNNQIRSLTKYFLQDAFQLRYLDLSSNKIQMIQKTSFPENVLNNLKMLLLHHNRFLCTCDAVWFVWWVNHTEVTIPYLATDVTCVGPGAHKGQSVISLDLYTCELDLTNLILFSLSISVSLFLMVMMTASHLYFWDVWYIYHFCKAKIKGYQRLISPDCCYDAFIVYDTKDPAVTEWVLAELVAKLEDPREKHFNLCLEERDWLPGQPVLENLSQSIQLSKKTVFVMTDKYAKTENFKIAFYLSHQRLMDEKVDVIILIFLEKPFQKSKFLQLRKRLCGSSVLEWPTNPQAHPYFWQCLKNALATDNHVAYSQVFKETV

[6] = tested on: THP-1; assay: Inhibition of IFN mediated immune response in human THP1 cells assessed as inhibition of G3-YSD-induced cGAS signalling pathway at 20 uM incubated for 16 hrs by luciferase assay; type: functional, cell-based
Procedure, shortened: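 THP1-Dual monocytes carrying Lucia luciferase and SEAP reporters were stimulated with 3p-hpRNA (RIG-I agonist) or Y-form dsDNA G3-YSD (cGAS agonist), with or without compound. Secreted Lucia luciferase luminescence was measured as the type I IFN read-out. Mean ± s.d., n = 3 independent experiments.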

Sequence of Toll-like receptor 4 (Homo sapiens) (O00206 whole entry): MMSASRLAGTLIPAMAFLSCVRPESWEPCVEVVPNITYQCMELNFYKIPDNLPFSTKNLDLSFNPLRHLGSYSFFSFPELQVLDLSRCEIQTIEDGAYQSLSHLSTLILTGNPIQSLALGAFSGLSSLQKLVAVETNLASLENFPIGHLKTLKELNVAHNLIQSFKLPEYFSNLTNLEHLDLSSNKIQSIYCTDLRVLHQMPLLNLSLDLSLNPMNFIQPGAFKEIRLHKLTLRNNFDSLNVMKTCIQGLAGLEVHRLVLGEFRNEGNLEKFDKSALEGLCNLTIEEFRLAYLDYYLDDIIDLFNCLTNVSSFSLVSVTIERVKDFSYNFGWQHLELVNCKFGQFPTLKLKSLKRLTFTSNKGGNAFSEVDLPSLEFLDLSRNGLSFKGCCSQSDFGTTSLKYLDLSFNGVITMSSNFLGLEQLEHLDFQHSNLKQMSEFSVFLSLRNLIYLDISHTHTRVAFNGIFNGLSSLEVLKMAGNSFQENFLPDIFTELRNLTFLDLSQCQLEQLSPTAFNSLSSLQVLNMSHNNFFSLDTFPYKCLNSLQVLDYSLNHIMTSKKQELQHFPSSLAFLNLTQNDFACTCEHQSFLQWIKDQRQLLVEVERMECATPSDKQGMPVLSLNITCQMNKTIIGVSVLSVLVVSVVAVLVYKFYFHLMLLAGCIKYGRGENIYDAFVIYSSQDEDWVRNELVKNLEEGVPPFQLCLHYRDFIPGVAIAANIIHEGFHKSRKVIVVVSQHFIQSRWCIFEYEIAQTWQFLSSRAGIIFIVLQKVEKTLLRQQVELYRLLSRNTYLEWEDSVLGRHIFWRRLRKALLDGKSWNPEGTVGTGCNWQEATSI
Sequence of Toll-like receptor 3 (Homo sapiens) (O15455 whole entry): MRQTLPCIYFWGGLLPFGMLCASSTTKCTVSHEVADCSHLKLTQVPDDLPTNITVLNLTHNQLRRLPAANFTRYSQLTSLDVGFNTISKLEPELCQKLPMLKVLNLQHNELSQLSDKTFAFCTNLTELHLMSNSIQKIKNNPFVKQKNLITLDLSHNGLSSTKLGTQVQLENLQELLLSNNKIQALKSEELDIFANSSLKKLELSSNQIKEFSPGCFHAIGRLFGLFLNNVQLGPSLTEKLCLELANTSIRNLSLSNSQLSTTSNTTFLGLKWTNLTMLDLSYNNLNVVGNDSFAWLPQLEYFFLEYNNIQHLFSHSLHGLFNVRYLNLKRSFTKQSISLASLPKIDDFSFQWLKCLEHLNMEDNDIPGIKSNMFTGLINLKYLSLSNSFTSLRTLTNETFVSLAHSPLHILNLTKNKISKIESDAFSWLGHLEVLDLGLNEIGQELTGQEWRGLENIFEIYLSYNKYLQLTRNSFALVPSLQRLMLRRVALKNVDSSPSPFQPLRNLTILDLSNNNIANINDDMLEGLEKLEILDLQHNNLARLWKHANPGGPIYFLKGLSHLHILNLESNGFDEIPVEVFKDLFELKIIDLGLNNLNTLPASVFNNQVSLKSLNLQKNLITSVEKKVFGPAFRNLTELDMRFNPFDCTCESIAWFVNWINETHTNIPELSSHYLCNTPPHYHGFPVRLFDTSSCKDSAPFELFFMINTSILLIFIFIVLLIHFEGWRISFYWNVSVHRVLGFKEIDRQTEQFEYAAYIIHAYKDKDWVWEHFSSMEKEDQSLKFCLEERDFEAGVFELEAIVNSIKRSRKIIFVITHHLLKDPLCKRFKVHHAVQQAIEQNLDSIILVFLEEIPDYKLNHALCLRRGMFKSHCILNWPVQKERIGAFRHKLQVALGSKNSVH

O=C(Nc1ccc(Oc2cc(C(F)(F)F)cc(C(F)(F)F)c2)cc1)c1c(F)cccc1Cl
inhibition [1]: inactive | Activity [2]: Non-Toxic | inhibition [3]: inactive | inhibition [4]: inactive

O=C(Nc1ccc(Oc2cncc(C(F)(F)F)c2)cc1)c1c(F)cccc1Cl
inhibition [5]: Active

O=[N+]([O-])c1c(I)cccc1Oc1ccc(-c2nnco2)cc1
inhibition [6]: Active
